Laboratory results reported in ChEMBL document CHEMBL4017507 (J Med Chem, 2017).

What was measured:
CCRF-CEM = assay: (§1) Cytostatic activity human CEM cells assessed as reduction in cell viability after 72 hrs by cell counting method; assay type: cell-based; details: ccrf-cem, 72 h
Procedure, shortened: (§2)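 (5–7.5) × 10^? CEM cells per well were grown with compound for 72 h at 37 °C under humidified CO2. Cells were counted in a Coulter counter.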

Human alphaherpesvirus 3 [1] = assay: Antiviral activity against Varicella-Zoster virus OKA infected in human HEL cells assessed as inhibition of virus-induced cytopathic effect; assay type: functional, cell-based; details: Human alphaherpesvirus 3, strain Oka vaccine
Procedure, shortened: (§3)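 Confluent HEL fibroblast cultures were inoculated with 20 PFU of VZV in the presence of varying compound concentrations. Plaque formation was recorded once untreated infected controls reached completion.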

Human betaherpesvirus 5 [2] = assay: Antiviral activity against human cytomegalovirus AD-169 infected in human HEL cells assessed as inhibition of virus-induced cytopathic effect; assay type: functional, cell-based; details: Human betaherpesvirus 5, AD-169, HEL
Procedure, shortened: (§4)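 Confluent HEL fibroblast monolayers were inoculated in 96-well plates with 100 CCID50 of virus in the presence of serially varied compound concentrations. Cytopathicity was scored once untreated infected controls reached full CPE.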

Human alphaherpesvirus 2 = assay: Antiviral activity against Herpes simplex virus 2 G infected in human HEL cells assessed as inhibition of virus-induced cytopathic effect; assay type: functional, cell-based; details: Human alphaherpesvirus 2, strain G; procedure, shortened: as §4
[3] = tested on: Human immunodeficiency virus 1; assay: Antiviral activity against HIV1 X4LAI.04 infected in human tonsillar tissues assessed as inhibition of virus-induced cytopathic effect by p24gag-based luminex assay; assay type: functional; details: Human immunodeficiency virus 1, X4LAI.04
Procedure, shortened: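 Tonsillectomy tissue blocks of 2–3 mm³ were cultured on collagen sponge gels at the air–liquid interface, 27 blocks per donor per condition. Blocks were pretreated with compound overnight, infected with HIV-1 X4LAI.04 and cultured 12 days, with drug replenished at each medium change every 3 days. Medium p24 was measured by Luminex. Inhibition was calculated against untreated tissue, and EC50 was derived from it.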

Human betaherpesvirus 5 [4] = assay: Antiviral activity against human cytomegalovirus Davis infected in human HEL cells assessed as inhibition of virus-induced cytopathic effect; assay type: functional, cell-based; details: Human betaherpesvirus 5, Davis; procedure, shortened: as §4
[5] = tested on: Human immunodeficiency virus 1; assay: Antiviral activity against HIV1 X4LAI.04 infected in human MT4 cells assessed as decrease in viral replication by p24gag-based luminex assay; assay type: functional, cell-based; details: Human immunodeficiency virus 1, X4LAI.04, MT4
Procedure, shortened: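 10^6 MT-4 cells were infected with HIV-1 X4LAI.04 (7 ng p24) for 2 h at 37 °C, then washed with PBS and resuspended. Compounds were added and cultures were kept 3 days at 37 °C. Supernatant p24 was measured by bead-based Luminex. Inhibition was calculated as (1 − p24 treated/p24 untreated) × 100, and EC50 was derived from it.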

HEL = assay: Cytotoxicity against human HEL cells assessed as cell growth inhibition by cell counting method; assay type: cell-based
[6] = Cytotoxicity against human HEL cells assessed as alteration to cell morphology by microscopic analysis; assay type: cell-based
Procedure, shortened: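 Minimal cytotoxic concentration is the compound concentration giving a microscopically visible alteration of HEL cell morphology, scored in the antiviral assay cultures.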

Human alphaherpesvirus 1 [7] = assay: Antiviral activity against Herpes simplex virus 1 KOS infected in human HEL cells assessed as inhibition of virus-induced cytopathic effect; assay type: functional, cell-based; details: Human alphaherpesvirus 1, KOS; procedure, shortened: as §4
MT4 = assay: Cytotoxicity against human MT4 cells assessed as reduction in cell viability by cell counting method; assay type: cell-based
Procedure, shortened: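 MT-4 cultures, untreated or treated, were assessed with an automated cell counter using propidium iodide staining to enumerate total and dead cells.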

Human alphaherpesvirus 3 [8] = assay: Antiviral activity against thymidine kinase deficient Varicella-Zoster virus 07-1 infected in human HEL cells assessed as inhibition of virus-induced cytopathic effect; assay type: functional, cell-based; details: Human alphaherpesvirus 3, 07-1, HEL; procedure, shortened: as §3
Human alphaherpesvirus 1 [9] = assay: Antiviral activity against ACV-resistant thymidine kinase deficient Herpes simplex virus 1 KOS infected in human HEL cells assessed as inhibition of virus-induced cytopathic effect; assay type: functional, cell-based; details: Human alphaherpesvirus 1, KOS; procedure, shortened: as §4
[10] = Drug metabolism assessed as carboxypeptidase Y (unknown origin)-mediated metabolite 81 peak measured with in 1 hr by [31P]-NMR spectroscopic analysis; assay type: ADME; details: human
[11] = Drug metabolism assessed as carboxypeptidase Y (unknown origin)-mediated metabolite 81 formation measured after 24 hrs by [31P]-NMR spectroscopic analysis; assay type: ADME; details: human
[12] = Selectivity index, ratio of IC50 for human MT4 cells to EC50 for HIV1 X4LAI.04; assay type: toxicity; details: read-out: Ratio IC50/EC50
[13] = as §1; assay type: cell-based, CCRF-CEM; details: CEM cells (CCRF-CEM); procedure, shortened: as §2

SMILES | CC50 (CCRF-CEM) [µM] | EC50 (Human alphaherpesvirus 3 [1]) [µM] | EC50 (Human betaherpesvirus 5 [2]) [µM] | EC50 (Human alphaherpesvirus 2) [µM] | EC50 [3] [µM] | EC50 (Human betaherpesvirus 5 [4]) [µM] | EC50 [5] [µM] | CC50 (HEL) [µM] | MCC [6] [µM] | EC50 (Human alphaherpesvirus 1 [7]) [µM] | IC50 (MT4) [µM] | EC50 (Human alphaherpesvirus 3 [8]) [µM] | EC50 (Human alphaherpesvirus 1 [9]) [µM] | Drug metabolism [10] | Drug metabolism [11] | selectivity ratio [12] | CC50 at 72 h [13] [µM]
Nc1nc(O)c2ncn(CSC(CO)CO)c2n1 | > 500 | 6.9 | > 50 | 0.5 | > 30 | 40.8 | > 150 | > 100 | 50 to 100 | 0.4 | > 150 | > 50 | 1.6 | – | – | – | –
COc1nc(N)nc2c1ncn2CCC(COP(=O)(N[C@@H](C)C(=O)OCc1ccccc1)Oc1ccccc1)COP(=O)(N[C@@H](C)C(=O)OCc1ccccc1)Oc1ccccc1 (stereo partly specified) | 19 | 22 | > 50 | > 100 | – | 37 | 12 | 25 | 50 to 100 | 100 | 20 | 20 | 100 | – | – | – | –
CCOC(=O)[C@H](C)NP1(=O)OCC(OCn2cnc3c(=O)[nH]c(N)nc32)CO1 (stereo partly specified) | – | – | – | – | 4.6 | – | 22 | – | – | – | > 150 | – | – | – | – | – | –
C[C@H](NP(=O)(OCC(CO)CCn1cnc2c(=O)[nH]c(N)nc21)Oc1ccccc1)C(=O)OCc1ccccc1 (stereo partly specified) | > 250 | 2.6 | > 50 | 16 | > 20 | > 50 | 10 | > 100 | 50 to 100 | 8 | > 150 | 45 | ≥ 100 | – | – | – | –
Nc1nc(Cl)c2ncn(CCC(CO)CO)c2n1 | 400 | > 50 | > 50 | > 100 | > 60 | > 50 | > 150 | > 100 | 50 to 100 | > 100 | > 150 | > 50 | > 100 | – | – | – | –
C[C@H](NP(=O)(OCC(CO)OCn1cnc2c(=O)[nH]c(N)nc21)Oc1cccc2ccccc12)C(=O)OCc1ccccc1 (stereo partly specified) | – | 9.5 | 9.5 | 0.5 | 11 | 6.5 | 8 | – | > 100 | 0.4 | 100 | 28.2 | 3 | – | – | – | –
CCC(C)(C)COC(=O)[C@H](C)NP(=O)(OCC(CO)CCn1cnc2c(OC)nc(N)nc21)Oc1cccc2ccccc12 (stereo partly specified) | 18 | 4.4 | 43 | 10 | – | > 50 | 24 | 28 | 50 to 100 | 11 | 17 | 9.7 | ≥ 20 | – | – | – | –
CC(=O)OCC(CO)OCn1cnc2c(Cl)nc(N)nc21 (stereo unspecified) | ≥ 250 | – | – | – | > 10 | – | > 150 | – | – | – | > 150 | – | – | – | – | – | –
C[C@H](NP(=O)(OCC(COP(=O)(N[C@@H](C)C(=O)OCc1ccccc1)Oc1ccccc1)SCn1cnc2c(=O)[nH]c(N)nc21)Oc1ccccc1)C(=O)OCc1ccccc1 (stereo partly specified) | 77 | 23 | > 50 | > 100 | > 3 | > 50 | 24 | > 100 | 50 to 100 | > 100 | 21 | > 50 | > 100 | – | – | – | –
COc1nc(N)nc2c1ncn2CCC(CO)COP(=O)(N[C@@H](C)C(=O)OCc1ccccc1)Oc1cccc2ccccc12 (stereo partly specified) | 27 | 17 | > 50 | 20 | – | 50 | 23 | 49 | 50 to 100 | 38 | 12 | 23 | 20 | – | – | – | –
COc1nc(N)nc2c1ncn2CCC(COP(=O)(N[C@@H](C)C(=O)OCC(C)(C)C)Oc1cccc2ccccc12)COP(=O)(N[C@@H](C)C(=O)OCC(C)(C)C)Oc1cccc2ccccc12 (stereo partly specified) | 4.6 | 4.3 | 15 | > 100 | – | 20 | 8.2 | 2.5 | 20 to 100 | > 100 | 5 | 7.7 | > 100 | – | – | – | –
COc1nc(N)nc2c1ncn2CCC(CO)COP(=O)(N[C@@H](C)C(=O)OCC(C)(C)C)Oc1cccc2ccccc12 (stereo partly specified) | 17 | 2 | 50 | 9 | – | 40 | 41 | 7.6 | 50 to 100 | 9 | 35 | 6.2 | 15 | – | – | – | –
CCC(C)(C)COC(=O)[C@H](C)NP(=O)(OCC(CCn1cnc2c(OC)nc(N)nc21)COP(=O)(N[C@@H](C)C(=O)OCC(C)(C)CC)Oc1cccc2ccccc12)Oc1cccc2ccccc12 (stereo partly specified) | 7.2 | 6.4 | > 20 | > 100 | – | > 20 | 5.6 | 5 | 50 to 100 | > 100 | 9 | 9.5 | > 100 | – | – | – | –
CC(C)OC(=O)[C@H](C)NP(=O)(OCC(CO)OCn1cnc2c(=O)[nH]c(N)nc21)Oc1cccc2ccccc12 (stereo partly specified) | 35 | ≥ 23.5 | > 50 | 3 | – | 6.8 | 40 | > 50 | > 100 | 2 | 150 | ≥ 10.8 | ≥ 75 | Metabolite_Detected | Metabolite_Notdetected | – | –
COC(=O)[C@H](C)NP(=O)(OCC(CO)CCn1cnc2c(OC)nc(N)nc21)Oc1cccc2ccccc12 (stereo partly specified) | 15 | 13 | 32 | > 100 | – | 14 | 16 | 37 | 50 to 100 | > 100 | 10 | 25 | > 100 | – | – | – | –
COc1nc(N)nc2c1ncn2CCC(CO)COP(=O)(N[C@@H](C)C(=O)OCc1ccccc1)Oc1ccccc1 (stereo partly specified) | 32 | 17.1 | 31.6 | 29 | 0.9 | 7.9 | 1.1 | ≥ 83 | 50 to 100 | 39 | 23 | 22.2 | 39 | – | – | 2.1 | –
COc1nc(N)nc2c1ncn2CCC(CO)CO | 246 | 22.8 | > 50 | > 100 | > 30 | > 50 | > 150 | > 100 | 50 to 100 | > 100 | > 150 | > 50 | > 100 | – | – | – | –
Nc1nc(O)c2ncn(COC(CO)CO)c2n1 [GANCICLOVIR] | – | – | – | 0.04 | 5 | – | > 50 | 273 | 100 to 350 | – | > 50 | – | – | – | – | – | > 100
Nc1nc2c(ncn2CCC(CO)CO)c(=O)[nH]1 [PENCICLOVIR] | – | – | > 50 | – | 11 | > 50 | > 150 | > 100 | > 100 | – | > 150 | 10.2 | 4 | – | – | – | –
